Activity calls are given as the source filed them. The calls are words filed in the database; no cut-off is given here.
Legend:
[1] = Cytotoxicity against human HT1080 cells assessed as cell viability after 24 hrs by MTT assay; format: cell-based; conditions: HT-1080 cells
Summary of the method: (§1)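 Cells seeded (Caco-2 8 × 10³/well, HT1080 12 × 10⁴/well), grown to 70% confluence, serum-starved 1 h, then exposed to compound at 0.1−200 μM (eight levels) serum-free for 24 h. MTT 0.5 mg/mL for 3 h at 37 °C, formazan dissolved in DMSO, OD 540 nm; viability as % of untreated. CC50 from sigmoidal fits; three experiments, triplicate wells.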

[2] = molecular target: 72 kDa type IV collagenase (Homo sapiens, UniProt P08253); test: Inhibition of p-aminophenylmercuric acetate stimulated human recombinant MMP-2 using (7-methoxycoumarin-4-yl)-acetyl-pro-Leu-Gly-Leu-(3-(2,4-dinitrophenyl)-L-2,3-diaminopropionyl)-Ala-Arg-NH2 as substrate after 45 mins by fluorogenic assay
[3] = Cytotoxicity against human Caco2 cells assessed as cell viability after 24 hrs by MTT assay; format: cell-based; conditions: Caco-2 cells; summary of the method: as §1
[4] = molecular target: Matrix metalloproteinase-9 (Homo sapiens, UniProt P14780); test: Inhibition of p-aminophenylmercuric acetate stimulated human recombinant MMP-9 using (7-methoxycoumarin-4-yl)-acetyl-pro-Leu-Gly-Leu-(3-(2,4-dinitrophenyl)-L-2,3-diaminopropionyl)-Ala-Arg-NH2 as substrate after 45 mins by fluorogenic assay
Caco-2 [5] = test: Inhibition of HGF stimulated human Caco2 cells migration through matrigel membrane at 100 nM by staining based light microscopic analysis; format: functional
Summary of the method: (§2)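 Matrigel-coated invasion chamber inserts, 8 μm pore membrane, 0.5 mL of 2 × 10⁵ Caco-2 cells/mL; stimulated with HGF (100 or 500 ng/mL) or PMA (10 μM) with compound (100 nM or 10 μM); 48 h invasion at 37 °C, 5% CO2. Non-invading cells swabbed off, lower-surface cells Diff-Quik stained and counted by light microscopy; normalized to stimulated control; duplicates.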

[6] = Cytotoxicity against human Caco2 cells assessed as inhibition of cell viability at 100 uM after 24 hrs by MTT assay; format: cell-based; conditions: Caco-2 cells, read-out: INH; summary of the method: as §1
[7] = Cytotoxicity against human HT1080 cells assessed as inhibition of cell viability at 100 uM after 24 hrs by MTT assay; format: cell-based; conditions: HT-1080 cells, read-out: INH; summary of the method: as §1
Caco-2 [8] = test: Induction of nitrite release in human Caco2 cells at 10 uM after 24 hrs by Griess assay; format: functional, cell-based
Summary of the method: (§3)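 Compounds incubated 24 h with Caco-2 monolayers at 200 or 10 μM (n = 3). Supernatant nitrite read by Griess reaction (sulfanilamide 2% plus N-1-naphthylethylenediamine) at 4 °C, 45 min shaking, A540; nitrate measured after VCl3 reduction. Quantified against sodium nitrite/nitrate standards 3−200 μM; NOx = nitrite + nitrate.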

HT-1080 [9] = test: Induction of apoptosis in human HT1080 cells assessed as increase in necrotic cell population at 10 uM after 24 hrs by Annexin V FITC staining based flow cytometry; conditions: ht-1080, 24 h
Summary of the method: (§4)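 Cells at 80% confluence in T25 flasks treated 24 h serum-free with compound (10 μM); vehicle-only controls. Cells washed in Hepes pH 7.4/NaCl/CaCl2 binding buffer, double-stained with Annexin V-FITC and propidium iodide 15 min at room temperature in dark, read by flow cytometry within 5 min; expressed as % of control fluorescence.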

Caco-2 [10] = test: Inhibition of IL1beta/TNFalpha-stimulated MMP-2 secretion in human Caco2 cells at 10 uM after 24 hrs by densitometric analysis; format: functional, cell-based
Summary of the method: (§5)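 Near-confluent (~75%) Caco-2 switched to serum-free medium, pretreated 30 min with compound (10 μM, DMSO <1%), then TNF-α and IL-1β 10 ng/mL for 24 h at 37 °C. Cleared supernatants normalized by Bradford protein, run on 2% gelatin SDS-PAGE, Triton washed, developed 48 h at 37 °C in Tris pH 7.5/CaCl2 buffer, Coomassie stained; lysis bands quantified by densitometry as % of cytokine-only control.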

Caco-2 [11] = test: Induction of nitrite release in human Caco2 cells at 200 uM after 24 hrs by Griess assay; format: functional, cell-based; summary of the method: as §3
Caco-2 [12] = test: Inhibition of IL1beta/TNFalpha-stimulated MMP-9 secretion in human Caco2 cells at 10 uM after 24 hrs by densitometric analysis; format: functional, cell-based; summary of the method: as §5
Caco-2 [13] = test: Induction of nitrate release in human Caco2 cells at 10 uM after 24 hrs by Griess assay; format: functional, cell-based; summary of the method: as §3
Caco-2 [14] = test: Induction of apoptosis in human Caco2 cells assessed as increase in necrotic cell population at 10 uM after 24 hrs by Annexin V FITC staining based flow cytometry; conditions: caco-2, 24 h; summary of the method: as §4
[15] = Cytotoxicity against human Caco2 cells assessed as inhibition of cell viability at 12.5 uM after 24 hrs by MTT assay; format: cell-based; conditions: Caco-2 cells, read-out: INH; summary of the method: as §1
HT-1080 [16] = test: Inhibition of PMA-stimulated MMP-9 secretion in human HT1080 cells at 100 uM after 24 hrs by gelatin zymography; format: functional; conditions: for inhibition at 100 µM: HT-1080, 24 h
Summary of the method: (§6)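 HT1080 at ~75% confluence switched to serum-free medium, pretreated 3 h with compound (100 μM; DMSO ≤0.1%), then PMA 10 μM for 24 h at 37 °C. Cleared supernatants loaded at equal protein on 2% gelatin SDS-PAGE, Triton washed, developed 48 h at 37 °C in Tris pH 7.5/CaCl2 buffer, Coomassie stained; gelatinolytic bands quantified by densitometry relative to stimulated control.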

HT-1080 [17] = test: Induction of apoptosis in human HT1080 cells assessed as increase in apoptotic cell population at 10 uM after 24 hrs by Annexin V FITC staining based flow cytometry; conditions: ht-1080, 24 h; summary of the method: as §4
HT-1080 [18] = test: Inhibition of PMA-stimulated MMP-2 secretion in human HT1080 cells at 100 uM after 24 hrs by gelatin zymography; format: functional, cell-based; summary of the method: as §6
Caco-2 [19] = test: Induction of nitrate release in human Caco2 cells at 200 uM after 24 hrs by Griess assay; format: functional, cell-based; summary of the method: as §3
Caco-2 [20] = test: Induction of apoptosis in human Caco2 cells assessed as increase in apoptotic cell population at 10 uM after 24 hrs by Annexin V FITC staining based flow cytometry; conditions: caco-2, 24 h; summary of the method: as §4
Caco-2 [21] = test: Inhibition of PMA-stimulated human Caco2 cells migration through matrigel membrane at 10 uM after 48 hrs by light microscopic analysis; format: functional; conditions: Caco-2, 48 h; summary of the method: as §2
[22] = Cytotoxicity against human Caco2 cells assessed as inhibition of cell viability at 200 uM after 24 hrs by MTT assay; format: cell-based; conditions: Caco-2 cells, read-out: INH; summary of the method: as §1
Caco-2 [23] = test: Inhibition of HGF-stimulated human Caco2 cells invasion at 10 uM by light microscopic analysis; format: functional; summary of the method: as §2
[24] = Cytotoxicity against human Caco2 cells assessed as inhibition of cell viability at 2.5 uM after 24 hrs by MTT assay; format: cell-based; conditions: Caco-2 cells, read-out: INH; summary of the method: as §1

Sequence of 72 kDa type IV collagenase (P08253 whole entry): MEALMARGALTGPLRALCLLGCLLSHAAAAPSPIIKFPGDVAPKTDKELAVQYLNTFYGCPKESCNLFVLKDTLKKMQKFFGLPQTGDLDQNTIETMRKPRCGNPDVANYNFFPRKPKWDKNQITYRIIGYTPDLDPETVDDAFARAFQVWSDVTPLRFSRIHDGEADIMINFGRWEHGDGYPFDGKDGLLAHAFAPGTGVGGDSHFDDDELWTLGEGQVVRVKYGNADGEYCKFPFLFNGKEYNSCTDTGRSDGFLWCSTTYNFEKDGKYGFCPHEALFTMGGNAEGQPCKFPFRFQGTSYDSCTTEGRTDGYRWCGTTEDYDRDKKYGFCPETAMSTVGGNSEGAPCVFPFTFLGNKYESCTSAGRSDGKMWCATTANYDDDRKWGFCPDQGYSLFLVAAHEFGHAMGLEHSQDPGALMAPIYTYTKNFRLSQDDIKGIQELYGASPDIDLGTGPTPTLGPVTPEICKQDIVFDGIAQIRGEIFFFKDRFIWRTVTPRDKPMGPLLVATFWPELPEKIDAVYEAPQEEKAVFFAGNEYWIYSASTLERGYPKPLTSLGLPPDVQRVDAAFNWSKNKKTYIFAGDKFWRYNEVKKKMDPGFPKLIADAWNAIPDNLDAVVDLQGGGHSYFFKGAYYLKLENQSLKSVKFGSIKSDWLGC
Sequence of Matrix metalloproteinase-9 (P14780 whole entry): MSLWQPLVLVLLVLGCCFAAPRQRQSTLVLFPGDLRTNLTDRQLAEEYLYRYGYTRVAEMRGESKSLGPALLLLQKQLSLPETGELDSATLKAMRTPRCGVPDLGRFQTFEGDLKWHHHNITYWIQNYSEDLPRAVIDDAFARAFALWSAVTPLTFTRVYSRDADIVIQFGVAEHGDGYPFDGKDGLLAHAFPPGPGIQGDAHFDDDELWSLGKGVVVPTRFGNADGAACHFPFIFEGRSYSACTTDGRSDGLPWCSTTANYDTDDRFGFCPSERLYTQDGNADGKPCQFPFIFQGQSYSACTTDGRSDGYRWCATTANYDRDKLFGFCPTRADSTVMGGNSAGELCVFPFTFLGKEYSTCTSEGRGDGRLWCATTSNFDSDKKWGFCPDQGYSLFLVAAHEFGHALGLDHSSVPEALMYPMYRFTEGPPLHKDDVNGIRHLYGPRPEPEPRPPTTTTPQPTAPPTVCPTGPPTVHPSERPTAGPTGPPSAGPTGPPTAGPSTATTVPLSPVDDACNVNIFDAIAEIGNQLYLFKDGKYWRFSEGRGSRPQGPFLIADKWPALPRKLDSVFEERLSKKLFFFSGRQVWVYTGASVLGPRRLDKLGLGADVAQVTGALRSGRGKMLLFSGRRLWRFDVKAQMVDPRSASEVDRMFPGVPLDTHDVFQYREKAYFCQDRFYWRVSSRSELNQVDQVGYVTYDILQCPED

| Compound | CC50 at 24 h [1] [µM] | IC50 [2] [µM] | CC50 at 24 h [3] [µM] | IC50 [4] [µM] | inhibition at 0.1 µM (Caco-2 [5]) [%] | Activity (HT-1080 [9]) | inhibition (Caco-2 [10]) | Activity (Caco-2 [11]) | inhibition (Caco-2 [12]) | Activity (Caco-2 [14]) | inhibition at 100 µM (HT-1080 [16]) [%] | Activity (HT-1080 [17]) | inhibition (HT-1080 [18]) | Activity (Caco-2 [19]) | Activity (Caco-2 [20]) | other results |
| --- | --- | --- | --- | --- | --- | --- | --- | --- | --- | --- | --- | --- | --- | --- | --- | --- |
| O=C1NC(=O)C(c2ccc(Oc3ccccc3)cc2)(N(CCO)CCO)C(=O)N1 | 6.8 | 0.0038 | 8.2 | 0.026 | 51.2 | – | – | – | – | – | – | – | – | – | – | – |
| O=C1NC(=O)C(c2ccc(Oc3ccccc3)cc2)(N2CCCC(CO)C2)C(=O)N1 (configuration not stated) | 46.4 | 0.015 | 33.1 | 0.0062 | 55.3 | – | – | – | – | – | – | – | – | – | – | – |
| O=C1NC(=O)C(c2ccc(Oc3ccccc3)cc2)(N2CCN(CCO)CC2)C(=O)N1 | > 100 | – | > 100 | – | 46.3 | – | – | – | – | – | – | – | – | – | – | cytotoxicity at 24 h, 100 µM [6]: 25%; cytotoxicity at 24 h, 100 µM [7]: 33% |
| O=C1NC(=O)C(c2ccc(Oc3ccccc3)cc2)(N2CCCC(CO[N+](=O)[O-])C2)C(=O)N1 (configuration not stated) | 8.1 | 0.179 | > 12.5 | 0.104 | 40.7 | Non-toxic | inactive | Active | Active | Non-toxic | > 80 | Non-toxic | Active | Active | Non-toxic | Activity (Caco-2 [8]): inactive; Activity (Caco-2 [13]): inactive; cytotoxicity at 24 h, 12.5 µM [15]: 37% |
| O=C1NC(=O)C(c2ccc(Oc3ccccc3)cc2)(N2CCC(CO)CC2)C(=O)N1 | 66.6 | 0.066 | 47.8 | 0.097 | 39 | – | – | – | – | – | – | – | – | – | – | – |
| O=C1NC(=O)C(c2ccc(Oc3ccccc3)cc2)(N2CCC(CCO[N+](=O)[O-])CC2)C(=O)N1 | 78.7 | 0.158 | > 200 | 0.152 | – | Non-toxic | inactive | Active | Active | Non-toxic | – | Non-toxic | Active | Active | Non-toxic | inhibition (HT-1080 [16]): Active; inhibition at 10 µM (Caco-2 [21]): 44.5%; cytotoxicity at 24 h, 200 µM [22]: 100% |
| CN(CCO[N+](=O)[O-])C1(c2ccc(Oc3ccccc3)cc2)C(=O)NC(=O)NC1=O | 48.5 | 0.053 | > 100 | 0.0476 | 44.6 | Non-toxic | inactive | Active | Active | Non-toxic | – | Non-toxic | Active | Active | Non-toxic | cytotoxicity at 24 h, 100 µM [6]: 28%; inhibition (HT-1080 [16]): Active; inhibition (Caco-2 [23]): inactive |
| O=C1NC(=O)C(c2ccc(Oc3ccccc3)cc2)(N(CCO[N+](=O)[O-])CCO[N+](=O)[O-])C(=O)N1 | 72 | 0.328 | > 100 | 0.091 | 51.4 | Non-toxic | inactive | Active | Active | Non-toxic | > 80 | Non-toxic | Active | Active | Non-toxic | cytotoxicity at 24 h, 100 µM [6]: 6%; inhibition at 10 µM (Caco-2 [21]): 43.3%; inhibition at 10 µM (Caco-2 [23]): 51% |
| O=C1NC(=O)C(c2ccc(Oc3ccccc3)cc2)(N2CCN(CCO[N+](=O)[O-])CC2)C(=O)N1 | 12.8 | 0.149 | 26 | 0.092 | 34.8 | Non-toxic | inactive | Active | Active | Non-toxic | > 80 | Non-toxic | Active | Active | Non-toxic | – |
| O=C1NC(=O)C(c2ccc(Oc3ccccc3)cc2)(N2CCC(CO[N+](=O)[O-])CC2)C(=O)N1 | 11.8 | 0.219 | > 12.5 | 0.212 | 35.8 | Non-toxic | inactive | Active | Active | Non-toxic | > 80 | Non-toxic | Active | Active | Non-toxic | Activity (Caco-2 [8]): inactive; Activity (Caco-2 [13]): inactive; cytotoxicity at 24 h, 2.5 µM [24]: 12%; inhibition at 10 µM (Caco-2 [21]): 64.9% |
| CN(CCO)C1(c2ccc(Oc3ccccc3)cc2)C(=O)NC(=O)NC1=O | 78.5 | 0.024 | 76.5 | 0.145 | 34.4 | – | – | – | – | – | – | – | – | – | – | – |
| O=C1NC(=O)C(c2ccc(Oc3ccccc3)cc2)(N2CCC(CCO)CC2)C(=O)N1 | 30.1 | 0.01 | 25.2 | 0.012 | – | – | – | – | – | – | – | – | – | – | – | – |

— ChEMBL document CHEMBL2062484, “Design of barbiturate-nitrate hybrids that inhibit MMP-9 activity and secretion” (J Med Chem, 2012)
